Assay results published in ChEMBL document CHEMBL2346497, “Synthesis of novel cognition enhancers with pyrazolo[5,1-c][1,2,4]benzotriazine core acting at γ-aminobutyric acid type A (GABA(A)) receptor” (Bioorg Med Chem, 2013).
The source made the active and inactive calls. The calls are words filed in the database; no cut-off is given here.

How the values were obtained:
[1] = test system: Rattus norvegicus; assay: Induction of acetylcholine release in Harlan Wistar rat parietal cortex at 10 mg/kg, ip measured within 120 mins by microdialysis method; format: functional, organism-based; set-up: dose 10 mg/kg
Method in brief: (§1)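 Microdialysis in the parietal cortex of male Wistar rats, with a horizontal tube implanted at AP 0.5 mm and H 2.3 mm from bregma. One day after surgery the tube was perfused with Ringer containing physostigmine. After a 1 h settling period, 20-min fractions were collected into HCl. Drug was given ip in 1% CMC at time 0. ACh was measured by HPLC with electrochemical detection, n = 6 rats.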

[2] = test system: Rattus norvegicus; assay: Induction of acetylcholine release in Harlan Wistar rat parietal cortex at 10 mg/kg, ip after 60 to 80 mins by microdialysis method; format: functional, organism-based; set-up: dose 10 mg/kg; method in brief: as §1
[3] = target: GABA A receptor alpha-2/beta-2/gamma-2 (Homo sapiens) (UniProt P47870+P18507+P47869); assay: Displacement of [3H]Ro15-1788 from recombinant GABA-A alpha2beta2gamma2 receptor benzodiazepine binding site (unknown origin) at 10 uM after 1 hr relative to control; format: protein-complex assay
Method in brief: (§2)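 Membranes came from clonal mammalian cell lines expressing α1β2γ2, α2β2γ2 or α5β3γ2 receptors, grown in MEM/EBSS with 10% FCS at 37 °C. Membranes were resuspended in 10 mM potassium phosphate, pH 7.4, with 100 mM KCl. Assays used 1–2 nM [3H]Ro15-1788 and test compound from 10^-9 to 10^-5 M, at least six concentrations. Diazepam at 10^-5 M defined nonspecific binding. Incubation ran 1 h at 4 °C. Single-point % inhibition was measured at 10 µM, and Ki by curve fitting; n = 5, in duplicate.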

[4] = target: T1, GABA-A receptor; alpha-1/beta-2/gamma-2 (Homo sapiens, UniProt P14867+P18507+P47870); assay: Displacement of [3H]Ro15-1788 from recombinant GABA-A alpha1beta2gamma2 receptor benzodiazepine binding site (unknown origin) after 1 hr; format: protein-complex assay; method in brief: as §2
T1 sequence (P14867 whole entry): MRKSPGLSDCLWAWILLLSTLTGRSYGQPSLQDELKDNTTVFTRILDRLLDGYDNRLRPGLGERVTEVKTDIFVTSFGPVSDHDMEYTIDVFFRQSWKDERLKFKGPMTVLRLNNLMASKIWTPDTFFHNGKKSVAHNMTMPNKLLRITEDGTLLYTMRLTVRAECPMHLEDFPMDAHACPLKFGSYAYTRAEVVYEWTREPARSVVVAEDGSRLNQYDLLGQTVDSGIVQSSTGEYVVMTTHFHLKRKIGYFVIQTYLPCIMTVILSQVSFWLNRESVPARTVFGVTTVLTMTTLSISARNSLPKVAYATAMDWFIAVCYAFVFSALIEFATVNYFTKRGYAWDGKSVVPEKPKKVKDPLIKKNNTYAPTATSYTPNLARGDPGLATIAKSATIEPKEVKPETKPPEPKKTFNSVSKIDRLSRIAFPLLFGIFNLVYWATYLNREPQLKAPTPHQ
T1 sequence (P47870 whole entry): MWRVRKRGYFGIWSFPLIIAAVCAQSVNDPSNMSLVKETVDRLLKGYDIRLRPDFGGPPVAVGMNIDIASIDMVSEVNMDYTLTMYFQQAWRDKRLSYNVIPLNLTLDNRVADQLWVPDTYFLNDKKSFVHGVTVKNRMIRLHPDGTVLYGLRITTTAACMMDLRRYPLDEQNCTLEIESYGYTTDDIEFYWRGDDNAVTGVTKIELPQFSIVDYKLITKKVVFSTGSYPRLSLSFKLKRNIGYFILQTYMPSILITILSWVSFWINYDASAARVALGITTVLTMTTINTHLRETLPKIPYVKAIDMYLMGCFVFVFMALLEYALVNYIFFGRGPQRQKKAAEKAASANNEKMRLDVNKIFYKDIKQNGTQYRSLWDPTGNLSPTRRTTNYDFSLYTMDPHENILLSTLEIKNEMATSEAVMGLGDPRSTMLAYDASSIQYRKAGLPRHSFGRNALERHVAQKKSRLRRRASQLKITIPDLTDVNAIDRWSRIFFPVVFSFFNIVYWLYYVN
T1 sequence (P18507 whole entry): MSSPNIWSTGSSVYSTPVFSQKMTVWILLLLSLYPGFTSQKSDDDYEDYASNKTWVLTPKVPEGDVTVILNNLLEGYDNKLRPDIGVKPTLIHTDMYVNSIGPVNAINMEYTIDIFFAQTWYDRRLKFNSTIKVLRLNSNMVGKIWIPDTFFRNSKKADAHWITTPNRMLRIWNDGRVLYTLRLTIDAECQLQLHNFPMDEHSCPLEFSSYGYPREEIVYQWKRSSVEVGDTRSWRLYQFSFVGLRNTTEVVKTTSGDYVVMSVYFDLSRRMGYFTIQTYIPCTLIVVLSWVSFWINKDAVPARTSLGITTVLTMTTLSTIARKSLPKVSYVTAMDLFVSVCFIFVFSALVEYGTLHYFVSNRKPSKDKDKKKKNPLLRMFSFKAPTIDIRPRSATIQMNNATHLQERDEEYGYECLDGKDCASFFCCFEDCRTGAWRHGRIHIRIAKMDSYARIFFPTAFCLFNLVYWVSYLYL

[5] = test system: Mus musculus; assay: Neurotoxicity in CD1 albino mouse assessed as decrease in number of falls from rotating rod at 10 mg/kg, po by rota-rod test relative to control; format: toxicity, organism-based; set-up: dose 10 mg/kg, route oral; settings: in vivo, TDE = time-dependent effect
Method in brief: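 Motor coordination was tested on a rota-rod turning at 24 rpm in male CD-1 mice dosed po in 1% CMC. Falls within 30 s were counted at a pretest and at 15, 30, 45 and 60 min after dosing. Each value is the mean of five mice, compared with CMC-treated controls.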

[6] = test system: Mus musculus; assay: Anxiolytic activity in CD1 albino mouse assessed as increase in time spent in illuminated side at 3 to 10 mg/kg, po administered 30 mins prior to testing measured for 5 mins by light-dark box test; format: functional, organism-based
Method in brief: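 Light/dark box: two equal acrylic compartments, one lit by a 60 W lamp, joined by a floor-level opening. Male CD-1 mice were dosed po in 1% CMC 30 min before the test, then placed in the centre of the lit side facing away from the dark side. Over 5 min, transfers and time in the light side were recorded, n = 8 mice per group.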

[7] = test system: Rattus norvegicus; assay: Procognitive effect in Harlan Wistar rat assessed as decrease in exploring time of unfamiliar rat during social investigatory behaviour at 1 to 10 mg/kg, po administered 30 mins prior to testing measured for 5 mins by social learning test relative to control; format: functional, organism-based
[8] = test system: Rattus norvegicus; assay: Procognitive effect in Harlan Wistar rat assessed as exploring time of familiar rat during social investigatory behaviour at 10 mg/kg, po administered 30 mins prior to testing measured for 5 mins by social learning test (reference value: 27.6 secs); format: functional
[9] = test system: Rattus norvegicus; assay: Procognitive effect in Harlan Wistar rat assessed as exploring time of familiar rat during social investigatory behaviour at 1 mg/kg, po administered 30 mins prior to testing measured for 5 mins by social learning test (reference value: 27.6 secs); format: functional
[10] = test system: Mus musculus; assay: Antiamnesic activity in CD1 albino mouse assessed as reversal of scopolamine-induced amnesia at 1 mg/kg, po administered 30 mins prior to scopolamine challenge measured after 24 hrs by passive avoidance test; format: functional, organism-based; set-up: dose 1 mg/kg
Method in brief: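 Step-through passive avoidance in male CD-1 mice (22–24 g). Test drugs were given po, suspended in 1% carboxymethylcellulose at 10 ml/kg, 30 min before the training session. For the antiamnesic arm, scopolamine 1.5 mg/kg was injected immediately after punishment. Retention latency was compared with CMC-treated controls, n = 10–12 mice per group.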

inhibition [3]: 5%
Ki [4]: 22.7 nM
Structure (SMILES): Cc1cnn2c1n[n+]([O-])c1ccc(OCc3ccncc3)cc12
Activity [1]: inactive
Activity [2]: Active
Activity [5]: tde
Activity [6]: inactive
Activity [7]: inactive
Time [8]: 41.4 s
Time [9]: 33.2 s
Activity [10]: Active
